The values that follow come from ChEMBL document CHEMBL1128718, “2-Substituted penems with amino acid-related side chains: synthesis and antibacterial activity of a new series of beta-lactam antibiotics” (1995).

What all share (type): functional
In one test the test system is Clostridium perfringens. The test is described as follows: In Vitro Anti Bacterial Activity (MIC90) against 90% of tested clinical Isolates of Clostridium perfringens(27). The essentials: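 MIC90 over clinical isolates of this anaerobic species, taken from the MIC distribution. Anaerobes were tested on Wilkins-Chalgren agar with an inoculum of 10⁵ cells/mL and incubated 24–48 h at 37 °C.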

The next test concerns Streptococcus pneumoniae. The test is described as follows: In Vitro Anti Bacterial Activity (MIC90) against 90% of tested clinical Isolates of Streptococcus pneumoniae (23).
In test [1] the test system is Escherichia coli. Nature of the test: In Vitro antibacterial activity against (Ec L) Escherichia coli […] strain. The essentials: (§1)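 Panel of standard ATCC strains plus modified strains: methicillin-resistant, hyperpermeable, β-lactamase-producing (TEM1, TEM2, SHV) and β-lactamase-lacking. MIC determined in Mueller Hinton 2 medium, inoculum 10⁴ cells/mL, incubated 24 h at 37 °C.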

Test [2] has as its system Escherichia coli. The test is described as follows: In Vitro antibacterial activity against (Ec) Escherichia coli ATCC 25922. The essentials: as §1
In test [3] the test system is Pseudomonas aeruginosa. Nature of the test: In Vitro antibacterial activity against (Pa) hyperpermeable Pseudomonas aeruginosa […] strain. The essentials: as §1
The test system of the next test is Yersinia sp. Nature of the test: In Vitro Anti Bacterial Activity (MIC90) against 90% of tested clinical Isolates of Yersinia species(20). The settings on record: Yersinia sp. (in: enterobacteria).
A further test relates to Klebsiella aerogenes. Nature of the test: In Vitro Anti Bacterial Activity (MIC90) against 90% of tested clinical Isolates of Enterobacter aerogenes(19). The procedure, abridged: (§2)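 Over 500 clinical isolates tested in total; the line gives the isolate count. MIC90 for aerobes by dilution in Mueller Hinton 2 medium, inoculum 10⁴ cells/mL, incubated 24 h at 37 °C.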
The test system of test [4] is Pseudomonas aeruginosa. Nature of the test: In Vitro Anti Bacterial Activity (MIC90) against 90% of tested clinical Isolates of Pseudomonas aeruginosa(11). The essentials:
as §2

Test [5] has as its system Escherichia coli. Nature of the test: In Vitro antibacterial activity against (Ec TEM1) Escherichia coli […] strain. The essentials:
as §1

For test [6], the system named is Pseudomonas aeruginosa. Nature of the test: In Vitro antibacterial activity against (Pa G242) hyperpermeable Pseudomonas aeruginosa strain. The essentials: as §1
Test [7] has as its system Escherichia coli. The test is described as follows: In Vitro antibacterial activity against (Ec DC2) hyperpermeable Escherichia coli strain. The essentials:
as §1

The test system of test [8] is Staphylococcus aureus. The test is described as follows: In vitro antibacterial activity against Sa MR(II) homogeneous methicillin resistant Staphylococcus aureus. The procedure, abridged:
(§3)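 MIC was determined in Mueller Hinton 2 medium with an inoculum of 10⁴ cells/mL and incubation for 24 h at 37 °C. Strains: Sa(I) is S. aureus ATCC 29213; Sa MR(I) is a heterogeneous methicillin-resistant S. aureus; Sa MR(II) is a homogeneous methicillin-resistant S. aureus.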

The test system of the next test is Enterococcus faecium. The test is described as follows: In Vitro Anti Bacterial Activity (MIC90) against 90% of tested clinical Isolates of Enterococcus faecium(47). The essentials: as §2
In test [9] the test system is Escherichia coli. Nature of the test: In Vitro antibacterial activity against (Ec SHV) Escherichia coli […] strain. The procedure, abridged: as §1
The test system of the next test is Haemophilus influenzae. Nature of the test: In Vitro Anti Bacterial Activity (MIC90) against 90% of tested clinical Isolates of Haemophilus Influenzae(21). The essentials:
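Clinical isolates. MIC90 in Haemophilus Test Medium Base plus Haemophilus Test Medium Supplement, inoculum 10⁴ cells/mL, incubated 24–48 h at 37 °C.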

Test [10] relates to Staphylococcus epidermidis. The test is described as follows: In Vitro Anti Bacterial Activity (MIC90) against 90% of tested clinical Isolates of Staphylococcus epidermidis (13). The essentials: as §2
For the next test, the system named is Streptococcus pyogenes. The test is described as follows: In Vitro Anti Bacterial Activity (MIC90) against 90% of tested clinical Isolates of Streptococcus pyogenes(31).
A further test concerns Bacteroides fragilis. The test is described as follows: In Vitro Anti Bacterial Activity (MIC90) against 90% of tested clinical Isolates of Bacteroides fragilis(15). The essentials: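 Anaerobic clinical isolates. MIC90 by dilution in Wilkins-Chalgren agar, inoculum 10⁵ cells/mL, incubated 24–48 h at 37 °C.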
In another test the test system is Listeria monocytogenes. The test is described as follows: In Vitro Anti Bacterial Activity (MIC90) against 90% of tested clinical Isolates of Listeria monocytogenes (20). The essentials: as §2
For a further test, the system named is Streptococcus agalactiae. Nature of the test: In Vitro Anti Bacterial Activity (MIC90) against 90% of tested clinical Isolates of Streptococcus agalactiaeB(21).
Test [11] concerns Enterococcus faecalis. Nature of the test: In Vitro antibacterial activity against (Ef) Enterococcus faecalis ATCC 29212. The procedure, abridged: as §1
Test [12] has as its system Staphylococcus aureus. The test is described as follows: In vitro antibacterial activity against Sa(II) Staphylococcus aureus ATCC 25923. The procedure, abridged: as §1
In test [13] the test system is Enterococcus faecalis. The test is described as follows: In Vitro Anti Bacterial Activity (MIC90) against 90% of tested clinical Isolates of Enterococcus faecalis(47). The essentials: as §2
The subject of the next test is Moraxella catarrhalis. Nature of the test: In Vitro Anti Bacterial Activity (MIC90) against 90% of tested clinical Isolates of Branhamella catarrhalis(27).
Test [14] relates to Escherichia coli. The test is described as follows: In Vitro antibacterial activity against (Ec TEM2) Escherichia coli […] strain. The procedure, abridged:
as §1

For test [15], the system named is Staphylococcus aureus. The test is described as follows: In vitro antibacterial activity against Sa MR(I) heterogeneous methicillin resistant Staphylococcus aureus. The procedure, abridged: as §3
Test [16] relates to Escherichia coli. The test is described as follows: In Vitro Anti Bacterial Activity (MIC90) against 90% of tested clinical Isolates of Escherichia coli. The procedure, abridged:
as §2

The test system of test [17] is Pseudomonas aeruginosa. The test is described as follows: In Vitro antibacterial activity against (Pa) Pseudomonas aeruginosa ATCC 27853. The essentials: as §1
The test system of test [18] is Staphylococcus aureus. Nature of the test: In vitro antibacterial activity against Sa(I) Staphylococcus aureus ATCC 29213. The essentials: as §3
In the next test the test system is Citrobacter freundii. Nature of the test: In Vitro Anti Bacterial Activity (MIC90) against 90% of tested clinical Isolates of Citrobacter freundii(20). The essentials: as §2
Test [19] relates to Staphylococcus aureus. The test is described as follows: In Vitro Anti Bacterial Activity (MIC90) against 90% of tested clinical Isolates of Staphylococcus aureus MS (6). The procedure, abridged: as §2
The subject of the next test is Klebsiella pneumoniae. The test is described as follows: In Vitro Anti Bacterial Activity (MIC90) against 90% of tested clinical Isolates of Klebsiella pneumoniae(20). The essentials:
as §2

Test [20] deals with Staphylococcus aureus. The test is described as follows: In Vitro Anti Bacterial Activity (MIC90) against 90% of tested clinical Isolates of Staphylococcus aureus MV (20).
Test [21] has as its system Acinetobacter calcoaceticus subsp. anitratus. The test is described as follows: In Vitro Anti Bacterial Activity (MIC90) against 90% of tested clinical Isolates of Acinetobacter anitratus(20). The procedure, abridged:
as §2

The next test relates to Aeromonas. Nature of the test: In Vitro Anti Bacterial Activity (MIC90) against 90% of tested clinical Isolates of Aeromonas species(21). The essentials: as §2
Test [22] has as its system Stenotrophomonas maltophilia. Nature of the test: In Vitro Anti Bacterial Activity (MIC90) against 90% of tested clinical Isolates of Xanthomonas maltophilia(9). The procedure, abridged: as §2

Converted amounts (≈) assume the structure as drawn. Where only a bound is given, the exact number is not on record here.

Take `C[C@@H](O)[C@H]1C(=O)N2C(C(=O)O)=C(CN3CCC[C@@H]3C(N)=O)S[C@H]12`: the MIC90 is 1 µg/mL (≈ 2.93 µM) against Clostridium perfringens; 0.5 µg/mL (≈ 1.46 µM) against Streptococcus pneumoniae; 1 µg/mL (≈ 2.93 µM) in the test with Yersinia sp.; 16 µg/mL (≈ 46.9 µM) in the test on Klebsiella aerogenes; over 64 µg/mL against Pseudomonas aeruginosa [4]; over 64 µg/mL with Enterococcus faecium. The MIC90 was found to be 2 µg/mL (≈ 5.86 µM) in the test on Haemophilus influenzae; 0.12 µg/mL (≈ 0.352 µM) in test [10]; 0.5 µg/mL (≈ 1.46 µM) against Streptococcus pyogenes; 16 µg/mL (≈ 46.9 µM) in the test with Bacteroides fragilis; 2 µg/mL (≈ 5.86 µM) in the test on Listeria monocytogenes; 0.12 µg/mL (≈ 0.352 µM) against Streptococcus agalactiae. In addition, the MIC90 is 32 µg/mL (≈ 93.7 µM) with Enterococcus faecalis [13]; 2 µg/mL (≈ 5.86 µM) against Moraxella catarrhalis; 1 µg/mL (≈ 2.93 µM) against Escherichia coli [16]; 1 µg/mL (≈ 2.93 µM) against Citrobacter freundii; 0.06 µg/mL (≈ 0.176 µM) in the test on Staphylococcus aureus [19]; 1 µg/mL (≈ 2.93 µM) in the test with Klebsiella pneumoniae. The MIC90 against Staphylococcus aureus [20] is 8 µg/mL (≈ 23.4 µM); in test [21], 32 µg/mL (≈ 93.7 µM); in the test on Aeromonas it was 0.25 µg/mL (≈ 0.732 µM); in test [22], over 64 µg/mL. In addition, the MIC turned out to be 1 µg/mL (≈ 2.93 µM) with Escherichia coli [1]; 1 µg/mL (≈ 2.93 µM) against Escherichia coli [2]; 0.25 µg/mL (≈ 0.732 µM) in the test with Pseudomonas aeruginosa [3]; 1 µg/mL (≈ 2.93 µM) with Escherichia coli [5]; 1 µg/mL (≈ 2.93 µM) against Pseudomonas aeruginosa [6]; 0.5 µg/mL (≈ 1.46 µM) in the test on Escherichia coli [7]. The minimal inhibitory concentration (MIC) in the test with Staphylococcus aureus [8] was found to be 4 µg/mL (≈ 11.7 µM); in the test on Escherichia coli [9], 1 µg/mL (≈ 2.93 µM); with Enterococcus faecalis [11] it was 16 µg/mL (≈ 46.9 µM); in the test with Staphylococcus aureus [12], 0.015 µg/mL (≈ 0.0439 µM); in the test on Escherichia coli [14] it was 1 µg/mL (≈ 2.93 µM); against Staphylococcus aureus [15], 0.12 µg/mL (≈ 0.352 µM). The figures for the MIC against Pseudomonas aeruginosa [17] and against Staphylococcus aureus [18] were 32 µg/mL (≈ 93.7 µM) and 0.06 µg/mL (≈ 0.176 µM), respectively.

`C[C@@H](O)[C@H]1C(=O)N2C(C(=O)O)=C(CN3CCCCC3C(N)=O)S[C@H]12` (some centres undefined): the MIC came to 1 µg/mL (≈ 2.81 µM) against Escherichia coli [1]; 1 µg/mL (≈ 2.81 µM) against Escherichia coli [2]; 4 µg/mL (≈ 11.3 µM) against Pseudomonas aeruginosa [3]; 1 µg/mL (≈ 2.81 µM) in the test with Escherichia coli [5]; 1 µg/mL (≈ 2.81 µM) against Pseudomonas aeruginosa [6]; 1 µg/mL (≈ 2.81 µM) in the test with Escherichia coli [7]. Moreover, the MIC was found to be 2 µg/mL (≈ 5.63 µM) against Staphylococcus aureus [8]; 2 µg/mL (≈ 5.63 µM) with Escherichia coli [9]; 16 µg/mL (≈ 45 µM) in the test with Enterococcus faecalis [11]; 0.06 µg/mL (≈ 0.169 µM) against Staphylococcus aureus [12]; 2 µg/mL (≈ 5.63 µM) against Escherichia coli [14]; 0.12 µg/mL (≈ 0.338 µM) against Staphylococcus aureus [15]. For the same molecule, the MIC in the test with Pseudomonas aeruginosa [17] was over 64 µg/mL; in the test on Staphylococcus aureus [18], 0.12 µg/mL (≈ 0.338 µM).

As to `C[C@@H](O)[C@H]1C(=O)N2C(C(=O)O)=C(CN3C[C@@H](O)C[C@H]3C(N)=O)S[C@H]12`, the MIC stood at 2 µg/mL (≈ 5.6 µM) in the test with Escherichia coli [1]; 0.5 µg/mL (≈ 1.4 µM) in the test with Escherichia coli [2]; 0.5 µg/mL (≈ 1.4 µM) with Pseudomonas aeruginosa [3]; 1 µg/mL (≈ 2.8 µM) against Escherichia coli [5]; 2 µg/mL (≈ 5.6 µM) against Pseudomonas aeruginosa [6]; 2 µg/mL (≈ 5.6 µM) with Escherichia coli [7]. The minimum inhibitory concentration (MIC) with Staphylococcus aureus [8] amounted to 8 µg/mL (≈ 22.4 µM); against Escherichia coli [9], 2 µg/mL (≈ 5.6 µM); against Enterococcus faecalis [11] it was 16 µg/mL (≈ 44.8 µM); with Staphylococcus aureus [12], 0.12 µg/mL (≈ 0.336 µM); with Escherichia coli [14], 2 µg/mL (≈ 5.6 µM); with Staphylococcus aureus [15] it was 0.25 µg/mL (≈ 0.7 µM). Further, the values for the MIC against Pseudomonas aeruginosa [17] and in the test on Staphylococcus aureus [18] were over 64 µg/mL and 0.25 µg/mL (≈ 0.7 µM), respectively.

By MIC is commonly meant the lowest concentration that inhibits growth of the organism. Read a low MIC as greater potency.
